Assay results: ChEMBL document CHEMBL2086314, “Synthesis and anticonvulsant activity of new N-Mannich bases derived from 3-(2-fluorophenyl)- and 3-(2-bromophenyl)-pyrrolidine-2,5-diones. Part II” (Bioorg Med Chem, 2012)
Calls of active or inactive are those of the source. The calls are words filed in the database; no cut-off is given here.

System: Mus musculus
Assay: Anticonvulsant activity in CF-1 albino mouse assessed as protection from maximal electric shock-induced seizures at 300 mg/kg, ip measured after 0.5 hrs
Type: functional, organism-based
Design: dose 300 mg/kg
Details: not given
Procedure, shortened: (§1)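 Male CF-1 mice dosed ip at 30, 100 or 300 mg/kg, suspension in 0.5% methylcellulose/water. MES: corneal electrodes primed with electrolyte containing anaesthetic, 50 mA, 60 Hz, 0.2 s. Examined 0.5 and 4 h after dosing. Value is the minimum dose protecting half or more of the animals.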

Structure (SMILES)	Activity
O=C1CC(c2ccccc2F)C(=O)N1CN1CCN(c2cccc(Cl)c2)CC1 (racemic)	inactive
O=C1CC(c2ccccc2Br)C(=O)N1CN1CCN(c2ccc(Cl)cc2)CC1 (racemic)	inactive
O=C1CC(c2ccccc2Br)C(=O)N1CN1CCN(c2cccc(C(F)(F)F)c2)CC1 (racemic)	inactive
O=C1CC(c2ccccc2Br)C(=O)N1CN1CCN(c2ccccc2Cl)CC1 (racemic)	inactive
O=C1CC(c2ccccc2F)C(=O)N1CN1CCN(c2ccccc2F)CC1 (racemic)	inactive
O=C1CC(c2ccccc2F)C(=O)N1CN1CCN(c2ccccc2Cl)CC1 (stereo not drawn)	inactive

System: Mus musculus
Assay: Neurotoxicity in CF-1 albino mouse assessed as motor impairment at 300 mg/kg, ip measured after 0.5 hrs by rotarod test
Type: toxicity, organism-based
Design: dose 300 mg/kg, route intraperitoneal
Details: in vivo
Procedure, shortened: (§2)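 Rotarod neurotoxicity in male CF-1 mice given ip doses of 30, 100 or 300 mg/kg (0.5% methylcellulose suspension), examined 0.5 and 4 h after dosing. Impairment means failing to hold balance on the rod for 1 min. Value is the minimum dose causing toxicity in half or more of the animals; response comments are recorded.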

Structure (SMILES)	Activity
O=C1CC(c2ccccc2F)C(=O)N1CN1CCN(c2cccc(Cl)c2)CC1 (racemic)	Non-toxic
O=C1CC(c2ccccc2Br)C(=O)N1CN1CCN(c2ccc(Cl)cc2)CC1 (racemic)	Non-toxic
O=C1CC(c2ccccc2Br)C(=O)N1CN1CCN(c2cccc(C(F)(F)F)c2)CC1 (racemic)	Non-toxic
O=C1CC(c2ccccc2Br)C(=O)N1CN1CCN(c2ccccc2Cl)CC1 (racemic)	Non-toxic
O=C1CC(c2ccccc2F)C(=O)N1CN1CCN(c2ccccc2F)CC1 (racemic)	Non-toxic
O=C1CC(c2ccccc2F)C(=O)N1CN1CCN(c2ccccc2Cl)CC1 (stereo not drawn)	Non-toxic

System: Mus musculus
Assay: Anticonvulsant activity in ip dosed CF-1 albino mouse assessed as protection from maximal electric shock-induced seizures measured after 4 hrs
Type: functional
Details: read-out: MED
Procedure, shortened: as §1

Structure (SMILES)	minimal effective dose
O=C1CC(c2ccccc2Br)C(=O)N1CN1CCN(c2ccc(Cl)cc2)CC1 (racemic)	300 mg/kg
O=C1CC(c2ccccc2Br)C(=O)N1CN1CCN(c2cccc(C(F)(F)F)c2)CC1 (racemic)	300 mg/kg
O=C1CC(c2ccccc2Br)C(=O)N1CN1CCN(c2ccccc2Cl)CC1 (racemic)	300 mg/kg

System: Mus musculus
Assay: Anticonvulsant activity in CF-1 albino mouse assessed as protection from maximal electric shock-induced seizures at 300 mg/kg, ip measured after 4 hrs
Type: functional, organism-based
Design: dose 300 mg/kg
Details: not given
Procedure, shortened: as §1

Structure (SMILES)	Activity
O=C1CC(c2ccccc2F)C(=O)N1CN1CCN(c2cccc(Cl)c2)CC1 (racemic)	inactive
O=C1CC(c2ccccc2F)C(=O)N1CN1CCN(c2ccccc2F)CC1 (racemic)	inactive
O=C1CC(c2ccccc2F)C(=O)N1CN1CCN(c2ccccc2Cl)CC1 (stereo not drawn)	inactive

System: Mus musculus
Assay: Neurotoxicity in CF-1 albino mouse assessed as motor impairment at 300 mg/kg, ip measured after 4 hrs by rotarod test
Type: toxicity, organism-based
Design: dose 300 mg/kg, route intraperitoneal
Details: in vivo
Procedure, shortened: as §2

Structure (SMILES)	Activity
O=C1CC(c2ccccc2F)C(=O)N1CN1CCN(c2cccc(Cl)c2)CC1 (racemic)	Non-toxic
O=C1CC(c2ccccc2Br)C(=O)N1CN1CCN(c2ccc(Cl)cc2)CC1 (racemic)	Non-toxic
O=C1CC(c2ccccc2Br)C(=O)N1CN1CCN(c2ccccc2Cl)CC1 (racemic)	Non-toxic
O=C1CC(c2ccccc2F)C(=O)N1CN1CCN(c2ccccc2F)CC1 (racemic)	Non-toxic
O=C1CC(c2ccccc2F)C(=O)N1CN1CCN(c2ccccc2Cl)CC1 (stereo not drawn)	Non-toxic
